Screens as filed in PubChem BioAssay.
Compounds with a hit are over-represented: about 2.5% of the library has one in this group of screens.
NR2E3 ag-1: human photoreceptor-specific nuclear receptor agonism | Q9Y5X4 | CHO-S Gal4-NCOR/VP16-NR2E3 two-hybrid, luciferase | inhibition of corepressor binding, % at 3.98 µM | 0.35% of 360,000 active | AID 602229;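 active means inhibition above the mean of all tested compounds plus 3 SD, cut at about 70% in these data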;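 further: 0% = DMSO with NR2E3 transfected cells and 100% = cells lacking NR2E3 construct; higher means lower luciferase signal from less NR2E3 corepressor binding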
JMJD2C inh: human JMJD2C demethylase inhibition. Q9H3R0. GST-JMJD2C(1-420) H3K9me3 demethylation, DELFIA europium. inhibition, % at 2.35 µM. 0.069% of 330,000 active. AID 2099;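 active means more than half of a compound's replicate wells show inhibition beyond 50%, single wells judged on their own value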;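 further: signal counts dimethyl H3K9 product captured on neutravidin plate; 0% = median of DMSO wells and 100% = 0.3 times that DMSO median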
Target sequence (Q9H3R0 1-420 limits assumed): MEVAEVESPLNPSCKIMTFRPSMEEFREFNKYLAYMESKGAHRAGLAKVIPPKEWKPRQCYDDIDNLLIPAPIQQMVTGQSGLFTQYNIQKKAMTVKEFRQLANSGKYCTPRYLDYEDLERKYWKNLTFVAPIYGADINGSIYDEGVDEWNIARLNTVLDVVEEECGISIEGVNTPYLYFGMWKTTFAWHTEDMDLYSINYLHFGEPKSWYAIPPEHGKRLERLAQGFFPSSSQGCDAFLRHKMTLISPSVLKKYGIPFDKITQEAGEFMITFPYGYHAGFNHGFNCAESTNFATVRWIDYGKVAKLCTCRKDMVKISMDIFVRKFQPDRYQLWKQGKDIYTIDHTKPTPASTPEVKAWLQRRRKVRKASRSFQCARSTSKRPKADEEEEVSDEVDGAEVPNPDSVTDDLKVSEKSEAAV
NR2E3 ag-2: NR2E3 (human) agonism; Q9Y5X4; GST-NR2E3/biotin-RetCOR TR-FRET, 1536-well; inhibition of corepressor binding, % at 4.78 µM; 0.12% of 320,000 active; AID 2300;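 active means percent inhibition above the cutoff of mean plus 3 SD of all tested compounds, set per screening campaign, cut at about 20% in these data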;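 further: 0% = DMSO wells and 100% = biotin wells as full block of FRET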
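Material: NR2E3–RetCOR corepressor complex | Quantity: 1.35 nM GST-tagged NR2E3 final | Schedule: 5 h at 4 °C | Replication: Singlicate compound wells | Reagent: RetCOR corepressor, biotinylated, 7 nM | Controls: Biotin wells as high control, 0.6% DMSO wells as low control | Signal: TR-FRET, Eu(K)-anti-GST donor, streptavidin-D2 acceptor, ex 340, em 617/671 nm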
ADAM17 inh: inhibitors of human ADAM17. recombinant ADAM17, EDANS/DABCYL FRET peptide cleavage. inhibition, % at 6.95 µM. 0.83% of 370,000 active. AID 720648;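 active means inhibition above the mean of compounds lying between control limits plus 3 SD, set per campaign, cut at about 8.5% in these data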;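 further: 0% = DMSO-only wells as the low control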
ADAM10 inh: ADAM10 inhibition, QFRET primary screen. recombinant ADAM10, EDANS/DABCYL FRET peptide cleavage, 3 h. inhibition, % at 7 µM. 0.62% of 370,000 active;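 active means inhibition above a per-campaign cutoff equal to the mean of compounds falling between control-based bounds plus 3 SD, cut at about 20% in these data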;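 further: 0% = DMSO wells while the 100% control is not disclosed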
KLK7 zymogen act: proKLK7 (human) activation, primary screen; activation, % at 7 µM; purified proKLK7, EDANS-DABCYL substrate fluorescence; 100% is mature enzyme control, 0% vehicle; 0.9% of 370,000 active;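 active means activation above the mean of all tested compounds plus 3 SD, computed per campaign excluding outliers beyond control limits, cut at about 13% in these data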
Target sequence (P49862 whole entry, looked up): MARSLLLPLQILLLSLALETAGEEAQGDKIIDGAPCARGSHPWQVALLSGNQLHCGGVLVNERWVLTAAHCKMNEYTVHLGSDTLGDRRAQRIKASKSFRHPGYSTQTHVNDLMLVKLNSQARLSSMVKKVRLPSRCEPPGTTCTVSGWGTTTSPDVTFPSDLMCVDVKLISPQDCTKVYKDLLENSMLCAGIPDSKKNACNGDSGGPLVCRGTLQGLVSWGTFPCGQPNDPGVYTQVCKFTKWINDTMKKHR
ADAM10 ctr: inhibits human ADAM10 in ADAM17 exosite counter-screen. shares compounds with ADAM17 inh. recombinant ADAM10, EDANS/DABCYL FRET peptide cleavage, 3 h. inhibition, % at 6.95 µM. 47% of 2,900 active;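 active means mean inhibition over the triplicate runs exceeds the activity threshold set in the earlier primary screen, cut at about 20% in these data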;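 further: 0% = DMSO wells and 100% = marimastat wells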
ADAM17 confirm: confirmation of inhibitors of human ADAM17. 65% of 2,900 active. inhibition, % at 6.95 µM. recombinant ADAM17, EDANS/DABCYL QFRET peptide cleavage. shares compounds with ADAM17 inh;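 active means mean inhibition across replicates above the hit cutoff set in the primary screen, cut at about 8.5% in these data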;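 further: 0% = DMSO wells and 100% = marimastat wells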
Active calls of the source: *.

COc1ccc(CNc2ccc([N+](=O)[O-])cn2)cc1 was read as NR2E3 ag-1 -103, JMJD2C inh -1, NR2E3 ag-2 3, ADAM17 inh -2, ADAM10 inh -8 and KLK7 zymogen act -1.
O=C(c1ccc(C(F)(F)F)cc1)N1CCC(=O)N(C(COCc2ccc(C(F)(F)F)cc2)Cc2ccccc2)CC1 (stereo not drawn) was read as NR2E3 ag-1 4, JMJD2C inh 12, NR2E3 ag-2 0, ADAM17 inh 8.9*, ADAM10 inh 18, KLK7 zymogen act 0, ADAM10 ctr 38* and ADAM17 confirm 17*.
`CN1CCN(C(c2ccc(C(F)(F)F)cc2)c2cc(Cl)c3cccnc3c2O)CC1` (stereo not drawn) gave JMJD2C inh 2, NR2E3 ag-2 4, ADAM17 inh 12*, ADAM10 inh 16, KLK7 zymogen act -1, ADAM10 ctr 36* and ADAM17 confirm 16*.
Screening CCCC1(C)NC(=O)c2ccccc2O1 (stereo not drawn) returned NR2E3 ag-1 10, JMJD2C inh 8, NR2E3 ag-2 4, ADAM17 inh -3, ADAM10 inh -9 and KLK7 zymogen act -1.
For COc1ccc(F)cc1-c1cc(C(=O)NCc2cc(C(F)(F)F)cc(C(F)(F)F)c2)[nH]n1 the results were NR2E3 ag-1 -32, ADAM17 inh 12*, ADAM10 inh 6, KLK7 zymogen act 1, ADAM10 ctr -1 and ADAM17 confirm 3.
O=C(N1CCCC1)n1ncc(-c2ccc(-c3ccccc3)cc2)n1 was read as ADAM17 inh -6 and ADAM10 inh -12.
`OC(CNCCc1ccc(Cl)cc1)COc1cc(Cl)ccc1Cl` (stereo not drawn) gave NR2E3 ag-1 2, JMJD2C inh 11, NR2E3 ag-2 2, ADAM17 inh 5, ADAM10 inh 1 and KLK7 zymogen act 0.
Screening CN(C)S(=O)(=O)c1ccc(NC(=O)C2CC(=O)N(Cc3ccccc3Cl)C2)cc1 (stereo not drawn) returned NR2E3 ag-1 17, JMJD2C inh 7, NR2E3 ag-2 0, ADAM17 inh -2, ADAM10 inh -4 and KLK7 zymogen act 0.
CC(C)(C)OC(=O)NCCOC(=O)c1[nH]cnc1C(=O)NCc1ccccc1 was read as NR2E3 ag-1 16, JMJD2C inh -3, NR2E3 ag-2 2, ADAM17 inh 11*, ADAM10 inh 11, KLK7 zymogen act 0, ADAM10 ctr 6 and ADAM17 confirm 2.
CCCCc1ccc2nc(NC(=O)c3ccc(Br)o3)sc2c1 was read as ADAM17 inh -8 and ADAM10 inh -33.
`COc1ccc(CNC(=O)CC2C[C@H](C(=O)N(C(C)C)C(C)C)[C@@]3(C)c4[nH]c5ccccc5c4CCN3C2=O)cc1OC` (stereo partly drawn) gave NR2E3 ag-1 -12, JMJD2C inh 2, ADAM17 inh 0, ADAM10 inh -1 and KLK7 zymogen act 1.
COc1ccccc1CNS(=O)(=O)c1ccc2c(c1)CC(C)N2C(=O)C1CC1 (stereo not drawn) was read as NR2E3 ag-1 29, JMJD2C inh 1, NR2E3 ag-2 -1, ADAM17 inh 5, ADAM10 inh 11 and KLK7 zymogen act 0.
Screening O=C1[C@H]2[C@@H](c3ccc(C(F)(F)F)cc3)N[C@]3(CCCN(Cc4ccc(F)cc4)C3=O)[C@H]2C(=O)N1Cc1ccccc1 returned NR2E3 ag-1 4, ADAM17 inh 8.9*, ADAM10 inh 20, KLK7 zymogen act 0, ADAM10 ctr 24* and ADAM17 confirm 13*.
`COc1ccc(C(=O)CC(=O)Nc2ccc([N+](=O)[O-])cc2)cc1` gave NR2E3 ag-1 -13, JMJD2C inh 5, NR2E3 ag-2 0, ADAM17 inh 9.5*, ADAM10 inh 16, KLK7 zymogen act 0, ADAM10 ctr 25* and ADAM17 confirm 12*.
For C[C@H](O)[C@@H]1CN2CCc3c([nH]c4c(-c5ccc6c(c5)OCO6)cccc34)[C@@H]2C[C@@H]1N(C)C(=O)NC1CCCCC1 the results were ADAM17 inh 1, ADAM10 inh 0 and KLK7 zymogen act 0.
Screening C=C(C)c1cccc(C(C)(C)NC(=O)N2CCCC2)c1 returned NR2E3 ag-1 -14, JMJD2C inh 3, NR2E3 ag-2 0, ADAM17 inh 9.1*, ADAM10 inh -3, KLK7 zymogen act 0, ADAM10 ctr 1 and ADAM17 confirm 1.
`Fc1cccc(CCN2C(=S)NC[C@@H]2CC2CCCCC2)c1` gave NR2E3 ag-1 16, JMJD2C inh -1, NR2E3 ag-2 -1, ADAM17 inh 11*, ADAM10 inh 11, KLK7 zymogen act 0, ADAM10 ctr 19 and ADAM17 confirm 7.
Screening CSCSC1=C(C#N)C(c2ccccc2Cl)C(C(C)=O)=C(C)N1 (stereo not drawn) returned NR2E3 ag-1 19, JMJD2C inh inconclusive, NR2E3 ag-2 2, ADAM17 inh 15*, ADAM10 inh 4, KLK7 zymogen act 0, ADAM10 ctr 10 and ADAM17 confirm 9.3*.
For COc1cc(NC(=O)c2ccccc2)c(C)cc1NC(=O)CSc1nnc(COc2ccccc2)n1Cc1ccco1 the results were ADAM17 inh 7, ADAM10 inh 16 and KLK7 zymogen act 0.
O=S1(=O)CC(N2CCC(Cc3ccccc3)CC2)CN1C1CCCCC1 (stereo not drawn) was read as NR2E3 ag-1 4, ADAM17 inh 3, ADAM10 inh -3 and KLK7 zymogen act 0.
`CC(C)n1nnnc1C1(C)Cn2nccc2C(=O)N1Cc1cccc(C(F)(F)F)c1` (stereo not drawn) gave ADAM17 inh 2, ADAM10 inh 5 and KLK7 zymogen act 0.
Screening CCN(CC)S(=O)(=O)c1cccc(C(=O)N[C@H](C(=O)OCC(=O)Nc2ccccc2)C(C)C)c1 returned NR2E3 ag-1 -7, JMJD2C inh 0, NR2E3 ag-2 1, ADAM17 inh 11*, ADAM10 inh -4, KLK7 zymogen act 0, ADAM10 ctr 5 and ADAM17 confirm 4.
For O=C(COC(=O)c1nc(-c2ccccc2)n(-c2cccc(C(F)(F)F)c2)n1)NCc1cccs1 the results were NR2E3 ag-1 0, JMJD2C inh 1, NR2E3 ag-2 -3, ADAM17 inh 0, ADAM10 inh 7 and KLK7 zymogen act 0.
